HTRA1 inhibitor – inhibitors of human serine peptidase HTRA1. recombinant HTRA1, FP-rhodamine activity-based probe, fluorescence polarization. inhibition, % at 5.96 µM. actives 0.5% (n = 340,000); in the data active = inhibition above about 36%;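 note: 0% = enzyme with DMSO and 100% = wells lacking enzyme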
Target sequence (Q92743 whole entry, looked up): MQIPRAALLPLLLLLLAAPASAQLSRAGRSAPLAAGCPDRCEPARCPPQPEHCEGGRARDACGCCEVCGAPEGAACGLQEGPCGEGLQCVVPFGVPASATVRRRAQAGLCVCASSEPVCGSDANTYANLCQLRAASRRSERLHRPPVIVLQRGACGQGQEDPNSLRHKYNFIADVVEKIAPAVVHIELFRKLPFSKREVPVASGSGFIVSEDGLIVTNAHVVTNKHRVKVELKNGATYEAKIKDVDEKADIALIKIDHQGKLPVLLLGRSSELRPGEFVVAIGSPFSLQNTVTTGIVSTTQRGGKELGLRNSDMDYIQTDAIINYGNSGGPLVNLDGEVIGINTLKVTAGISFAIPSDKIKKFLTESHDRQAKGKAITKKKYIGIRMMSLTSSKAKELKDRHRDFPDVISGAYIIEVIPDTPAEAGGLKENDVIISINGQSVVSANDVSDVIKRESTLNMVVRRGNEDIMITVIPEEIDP
TCR-CD3 inh – blocks the human TCR-CD3 interaction; actives 0.37% (n = 360,000); TAMRA-labeled TCR probe fluorescence, biochemical; inhibition, % at 9.4 µM; in the data active = inhibition above about 19%;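 note: recombinant mutant TCR 2C K166C tagged with TAMRA read by polarization; 0% = receptor in buffer alone and 100% = receptor with positive control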
PRMT1 FP inh – blocks human protein arginine methyltransferase 1. Q99873. recombinant PRMT1, activity-based probe fluorescence polarization. inhibition, % at 2.79 µM. actives 1.3% (n = 370,000);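 active = inhibition above about 21% made by adding two undisclosed values, limit read from the data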
ABHD4 inh – ABHD4 (mouse) inhibition, primary FP screen; purified mABHD4, FP-Rh probe fluorescence polarization; actives 0.54% (n = 370,000); Q8VD66; inhibition, % at 8.92 µM;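 active = inhibition exceeding the mean over every tested compound plus 3 SD, cut at about 30% in these data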;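 note: 0% = plate median of compound wells and 100% = S159A mutant with DMSO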
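System: mouse ABHD4 enzyme, wild type / Medium: HEPES pH 7.0, NaCl, Pluronic buffer / Reagent: FP-Rh activity-based fluorescent probe / Control set: S159A mutant high control, sample median low control / Detection: fluorescence polarization with parallel and perpendicular emission, 525/598 nm / Schedule: 45 min + 60 min at 25 °C / Compound dosing: 8.92 µM, single dose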
ATG4B inh – blocks human ATG4B protease cleavage of LC3 substrate; Q9Y4P1; ATG4B cleavage of LC3-PLA2, NBD-HPC fluorescence, 1 h; inhibition, % at 8.33 µM; actives 0.51% (n = 340,000); AID 504462; in the data active = inhibition above about 40%
SIAE inh – human SIAE inhibition, primary screen; Q9HAT2; inhibition, % at 9.66 µM; AID 1053197; actives 0.69% (n = 370,000); SIAE FP-Rh probe binding, fluorescence polarization;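 active = inhibition above a cutoff: mean of compounds within the control limits plus 3 SD of those, cut at about 17% in these data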;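 note: 0% = plate median of compound wells and 100% = probe without SIAE protein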
ATG4B confirm – ATG4B (human) inhibition, single-dose confirmed; shares compounds with ATG4B inh; ATG4B protease fluorescent substrate cleavage assay; inhibition, % at 8.33 µM; actives 92% (n = 320); in the data active = inhibition above about 39%
PLA2 ctr – inhibits human PLA2, flagging false ATG4B inhibitors. shares compounds with ATG4B inh. actives 66% (n = 1,600). inhibition, % at 8.33 µM. AID 588402. purified PLA2, NBD-C6-HPC fluorescence, 45 min; in the data active = inhibition above about 50%
Target sequence (P04054 whole entry, looked up): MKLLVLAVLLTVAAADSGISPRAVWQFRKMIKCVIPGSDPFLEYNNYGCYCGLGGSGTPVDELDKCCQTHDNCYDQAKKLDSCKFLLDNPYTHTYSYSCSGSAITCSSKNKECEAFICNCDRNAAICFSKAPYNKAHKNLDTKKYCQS
Starred values were filed as active, the others as inactive; . = no result shown. This is a sample that favours compounds with a hit; in the whole collection about 2.9% have one here.

SMILES | HTRA1 inhibitor | TCR-CD3 inh | PRMT1 FP inh | ABHD4 inh | ATG4B inh | SIAE inh | PLA2 ctr | others
O=C(c1ccc(Cl)c(S(=O)(=O)Nc2ccccc2C(=O)N2CCc3ccccc3C2)c1)N1CCc2ccccc2C1 | -31 | 4 | 0 | -5 | 48* | -9 | 38 | ATG4B confirm=62*
COC(=O)C1=C(C)Nc2nc(SCc3ccccc3)[nH]c(=O)c2C1c1cccs1 (centres undefined) | -8 | -2 | -3 | -9 | 53* | -4 | 49
CC(C)(C)C(=O)OC12CCCN(C1)/C(=C/c1ccncc1)C2 (centres undefined) | . | . | 0 | 0 | . | -7 | .
CC(C)(C)N1Cc2nnn(Cc3ccccc3)c2-c2cc(N3CCCC3)ccc2S1(=O)=O | . | . | -2 | 24 | . | -1 | .
C#CCOCCOCCOCCNc1nc(N2CCN(C(=O)CCCCCCCCCCNC(=O)[C@H]([C@@H](C)CC)n3cc(CCCCN=C(N)N)nn3)CC2)nc(N2CCN(C(=O)CCCCCCCCCCNC(=O)[C@H](CCCCN)n3cc(C)nn3)CC2)n1 | . | . | . | . | 57* | . | 28 | ATG4B confirm=28
O=C1CCCC2=C1C(c1ccccc1)NC(=S)N2 (centres undefined) | 0 | 2 | 4 | -2 | -4 | 10 | .
C=CCN1C(c2ccc(Br)cc2)=CS/C1=C(\C#N)c1nnc(N2CCOCC2)n1-c1ccccc1 | -3 | -3 | 4 | 3 | 52* | 6 | 69*
O=C(c1cccnc1)n1nc(NCc2ccccc2)nc1NCc1ccccc1 | -12 | -6 | 4 | -8 | 42* | 3 | 31
Cc1ccc(S(=O)(=O)N2O[C@@H](c3ccccc3)C[C@H]2CON2C(C)(C)CCCC2(C)C)cc1 | . | . | -4 | -7 | . | -11 | .
O=C(CCCn1c(=S)[nH]c2cc3c(cc2c1=O)OCO3)N1CCN(c2ccc(Cl)cc2)CC1 | 0 | -13 | -4 | 2 | 53* | 1 | 57*
Cc1cccc(C)c1OCc1nc2ccccc2c(=O)n1/N=C/c1ccc(OCC(=O)O)cc1 | 5 | 2 | -2 | -7 | 53* | -3 | 37 | ATG4B confirm=62*
COCCCNC(=O)C[C@H]1C(=O)N(Cc2ccc(OC)cc2)C2=CCCCC[C@@]21C(=O)OC | . | . | -12 | -7 | . | -5 | .
NC(=O)c1ccc(SCC(=O)OCC(=O)NCC2CCCCC2)c([N+](=O)[O-])c1 | -3 | 1 | 20 | 8 | 14 | 11 | .
C=CCC[C@@H](Cc1ccc(F)cc1)C(=O)OC[C@@H](NC(=O)[C@H](CC=C)CC(=O)N(CCO)Cc1ccccc1)c1ccccc1 | -73 | 7 | 1 | -22 | 53* | -8 | 76*
CCCCCCCCN1C(=O)[C@@H](CC(=O)N2CCN(C(=O)C3CC3)CC2)C[C@@]2(C(=O)OC)C1=C[C@H](COCc1ccccc1)O[C@@H]2C | . | . | 2 | -4 | . | 3 | .
Cc1ccc(-c2nc3ccccc3[nH]2)cc1NC(=S)NC(=O)c1ccccc1Br | -79 | 7 | 0 | -28 | 41* | -137 | 61*
Cc1ccc2c(c1)-c1c(cnn1CC(=O)NCCc1ccc(O)cc1)CO2 | . | . | -1 | 3 | . | 1 | .
CC(C)CN(C(=O)COc1ccc(Br)cc1C=O)C1CCS(=O)(=O)C1 (centres undefined) | -1 | -1 | 4 | 3 | 45* | 0 | 53*
O=C(CNS(=O)(=O)c1cccs1)N1CCN(c2ncccn2)CC1 | . | . | -2 | 3 | . | 2 | .
CN(Cc1ccccc1)C(=O)OCc1cn(Cc2ccccc2F)nn1 | . | . | -2 | -2 | . | 1 | .
COc1cc(/C=C2\C(=N)N3N=C(N4CCOCC4)SC3=NC2=O)ccc1OC(=O)c1ccccc1 | 6 | 6 | -3 | 9 | 10 | 7 | .
CC/C(=N\Nc1ccnc2cc(Cl)ccc12)c1ccc(O)cc1 | 5 | 4 | 12 | 0 | -3 | 8 | .
COC(=O)CNC(c1ccccc1)c1cc(Br)ccc1NC(=O)CCN1CCOCC1 (centres undefined) | -41 | 3 | 19 | 6 | -7 | 1 | .
COc1ccc(NC(=O)C(Cl)=C(Cl)Cl)cn1 | -2 | 4 | -1 | -3 | -4 | 0 | .
O=C(NNC(=O)c1cccs1)c1ccc(Cl)c(S(=O)(=O)N2CCCC2)c1 | -1 | -1 | -1 | -4 | -5 | 7 | .
SMILES | HTRA1 inhibitor | TCR-CD3 inh | PRMT1 FP inh | ABHD4 inh | ATG4B inh | SIAE inh | PLA2 ctr | others
O=C(NCc1ccco1)c1noc2c1CCCC2 | -4 | -1 | 1 | 4 | -5 | 0 | .
CC1CCCN(C(=O)c2ccc3c(=O)n(Cc4ccc5c(c4)OCO5)c(=S)[nH]c3c2)C1 (centres undefined) | -4 | 3 | -1 | 6 | 85* | 2 | 62*
O=C(C(=O)N1CCC(CNS(=O)(=O)c2ccc3ccccc3c2)CC1)c1cc2ccccc2o1 | . | -2 | -1 | -16 | . | -10 | .
O/N=C(/c1ccc(F)cc1)C1CC1c1c(F)cccc1Cl (centres undefined) | -16 | -4 | 2 | -24 | 48* | -3 | 47
COC1=CC(=O)c2c(ccc3ncnc(N)c23)C1=O | 22 | 1 | 5 | 4 | 62* | 2 | -12 | ATG4B confirm=49*
NC(=O)CSc1nnc(CNc2cccc(Cl)c2)n1CCc1ccccc1 | -4 | 4 | -1 | 2 | 49* | 3 | 66*
CCc1nc(N2CCCCC2)c2oc3ccccc3c2n1 | -12 | -4 | 2 | 0 | 53* | -3 | 61*
O=c1cc(-c2ccccc2Cl)oc2c(NS(=O)(=O)c3cccs3)ccc(O)c12 | -23 | 1 | 0 | -4 | 57* | -8 | 74*
Cc1ccc(Cn2nnc3c2-c2ccccc2S(=O)(=O)N(C(C)(C)C)C3)cc1 | . | . | -1 | 1 | . | 7 | .
CC1CC(C)CN(C(=O)c2ccc(S(=O)(=O)N3CC(C)CC(C)C3)cc2)C1 (centres undefined) | -5 | -2 | -5 | -2 | 51* | 12 | 66*
CC(C)NC(=O)N[C@H]1C[C@@H]2O[C@@H](CO)CC[C@@H]2O[C@@H]1CCc1ccc(-c2ccc(F)cc2)cc1 | . | . | 2 | -5 | . | -18 | .
CCc1nc(Nc2ccc3c(c2)OCO3)c2oc3ccccc3c2n1 | 3 | 5 | 0 | 13 | 18 | 12 | .
Cc1ccccc1-c1nn(-c2ccc(F)cc2F)cc1CNCCN(C)C | -7 | -1 | 1 | -3 | 3 | 2 | .
COCCN(Cc1ccc(C)cc1)C(=O)[C@H]1O[C@@H](n2ccc(N)nc2=O)[C@H](O)[C@@H]1O | . | -1 | 2 | 4 | . | -4 | .
COc1ccc(C2=NNC(c3cccs3)=Nc3ccc(OC)cc32)cc1 | -9 | 2 | -2 | 1 | 55* | -4 | 60*
CC(=O)c1cccc(NC(=O)C2C3C=CC(C3=C(c3ccccc3)c3ccccc3)C2C(=O)O)c1 (centres undefined) | 10 | -2 | 0 | 2 | 79* | 9 | 90*
COc1ccc(C2CC(O)(c3ccccc3)Oc3c(C)ccc(C)c32)cc1 (centres undefined) | -13 | -6 | -2 | -29 | 56* | -14 | 65*
CCCc1cc(=O)n2[nH]c(C)c(-c3ccccc3)c2n1 | 1 | -4 | -2 | -2 | 0 | 2 | .
Cc1c(Cl)cccc1NC(=S)NCc1ccc(Cl)cc1 | -7 | 8 | -2 | 2 | 70* | 3 | 81*
